Data on 28 compounds can be found in paper PMC7938327 (Journal of medicinal chemistry, 2017).

Entries after “also recorded” stand apart in the source; their conditions may differ.

In data set [1] the target is T1, human recombinant ATX (Homo sapiens, UniProt Q13822). The data set can be described thus: ATX lysophospholipase D activity, FS-3 hydrolysis. The data set is classed as biochemical. The conditions noted are these: for ATX inhibitory activity (in words): FS-3 substrate; for mechanism: FS-3 0 to 10 μM, inhibitor 0, 0.5 × IC50 or 2 × IC50, best global fit.
Data set [2] has as its target T1, human recombinant ATX. Nature of the data set: ATX nucleotide pyrophosphatase activity, pNP-TMP hydrolysis. The note with it: 1 mM pNP-TMP, 4 nM ATX, compound 0 to 1 μM. The class given is biochemical. An outline of the steps: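 Human recombinant FLAG-tagged ATX was expressed in Sf9 insect cells and purified on anti-FLAG resin. Absorbance at 405 nm was read every 2 min for 1 h.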

The nature of data set [3]: In vitro stability in 4T1 cell culture by LC-MS. The data set is classed as in vitro ADME, mouse. The note with it: 40 h of exposure to 4T1 cells.
For data set [4], the system named is A2058 human melanoma cells. Nature of the data set: ATX-mediated in vitro invasion assay. The data set is classed as cell-based. The note with it: exogenous LPC and recombinant ATX.
The next data set addresses LPA1 (Homo sapiens, UniProt Q92633). The data set can be described thus: LPA-mediated Ca2+ mobilization, LPA1 RH7777 cells. The data set is classed as cell-based. The note with it: LPA1-elicited Ca2+ responses. The method in brief:
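Rat hepatoma RH7777 cells stably expressing LPA1 were seeded at 5 × 10^4 per well on poly-L-lysine, left overnight, then serum-deprived 4 h in HEPES-Krebs buffer pH 7.4. Cells were loaded 30 min with 4.5 μg/mL Fura-2AM plus 0.45% Pluronic F-127. […] The 340/510 and 380/510 nm ratio was read every 3.42 s for 70 s, normalized to LPA Emax, and fitted by variable-slope regression for IC50.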

Data set [5] has as its system 4T1-TaxR cancer stem-like cells (mammospheres). The data set can be described thus: 4T1-TaxR mammosphere viability with paclitaxel. The class given is cell-based, mouse.

Sequence of LPA1 (Q92633 whole entry, species assumed): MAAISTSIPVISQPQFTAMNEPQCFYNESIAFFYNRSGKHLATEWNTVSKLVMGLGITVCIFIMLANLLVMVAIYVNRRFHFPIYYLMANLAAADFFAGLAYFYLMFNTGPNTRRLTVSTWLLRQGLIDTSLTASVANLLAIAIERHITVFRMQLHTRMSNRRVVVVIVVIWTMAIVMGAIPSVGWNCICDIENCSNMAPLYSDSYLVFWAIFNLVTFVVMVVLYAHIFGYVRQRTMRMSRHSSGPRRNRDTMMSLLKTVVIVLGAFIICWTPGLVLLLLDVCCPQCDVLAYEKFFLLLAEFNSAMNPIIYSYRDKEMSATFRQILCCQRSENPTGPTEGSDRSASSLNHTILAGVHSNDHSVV

“4-(2,4-Dichloro-5-(morpholinosulfonyl)benzamido)-2,6-difluoro-benzoic Acid [Compound 4]”: at human recombinant ATX [1], the “ATX inhibitory activity (in words)” value is “inactive”. The pNP-TMP inhibition entry on human recombinant ATX [2] is “none”.
Consider `O=C(Nc1cccc(F)c1)c1cc(S(=O)(=O)N2CCOCC2)c(Cl)cc1Cl` [Compound 3, 2,4-Dichloro-N-(3-fluorophenyl)-5-(morpholinosulfonyl)-benzamide], for which, on human recombinant ATX [1], the mechanism entry is reported as “competitive”. Also, the pNP-TMP inhibition result on human recombinant ATX [2] is “none”. The “in vitro stability (in words)” value in data set [3] is listed as “significant stability”.
Consider `O=C(Nc1ccc(F)c(F)c1)c1cc(S(=O)(=O)N2CCOCC2)c(Cl)cc1Cl` [Compound 3a, 2,4-Dichloro-N-(3,4-difluorophenyl)-5-(morpholinosulfonyl)-benzamide], for which, at human recombinant ATX [1] (ATX, FS-3), the “fold IC50 improvement relative to parent compound 3” value is reported as 4 fold. Further, the mechanism entry at human recombinant ATX [1] was “competitive”. Moreover, the pNP-TMP inhibition result at human recombinant ATX [2] is given as “none”. In addition, in data set [4] (10 μM, compared with 30), the “inhibition of A2058 cell invasion, screen at 10 μM” value is listed as “as effective as 30”. The “inhibition of A2058 cell invasion (in words)” value in data set [4] (dose–response) is recorded as “inhibit ATX-dependent invasion; also recorded: dose dependently decreased A2058 cell invasion”.
Take `O=C(Nc1c(F)c(F)c(F)c(F)c1F)c1cc(S(=O)(=O)N2CCOCC2)c(Cl)cc1Cl` [Compound 3c, 2,4-Dichloro-5-(morpholinosulfonyl)-N-(perfluorophenyl)-benzamide]: the “ATX inhibitory activity (in words)” value on human recombinant ATX [1] was “poorly active”. Besides, the pNP-TMP inhibition result at human recombinant ATX [2] is on record as “none”.
The matching figures for `O=C(Nc1cc(Cl)c(Cl)c(Cl)c1)c1cc(S(=O)(=O)N2CCOCC2)c(Cl)cc1Cl` [Compound 3d, 2,4-Dichloro-5-(morpholinosulfonyl)-N-(3,4,5-trichlorophenyl)-benzamide]: “poorly active” and “none”.
Turning to `COc1cc(NC(=O)c2cc(S(=O)(=O)N3CCOCC3)c(Cl)cc2Cl)cc(OC)c1OC` [Compound 3e, 2,4-Dichloro-5-(morpholinosulfonyl)-N-(3,4,5-trimethoxyphenyl)-benzamide], the “ATX inhibitory activity (in words)” value on human recombinant ATX [1] was “poorly active”. In addition, the pNP-TMP inhibition entry at human recombinant ATX [2] is reported as “none”.
Consider `O=C(Nc1cc(Cl)c(F)c(Cl)c1)c1cc(S(=O)(=O)N2CCOCC2)c(Cl)cc1Cl` [Compound 3g, 2,4-Dichloro-N-(3,5-dichloro-4-fluorophenyl)-5-(morpholinosulfonyl)benzamide], for which the “fold higher potency of 3g over 3f” value on human recombinant ATX [1] (ATX, FS-3) is 2 fold. The mechanism entry at human recombinant ATX [1] is on record as “competitive”. In addition, the pNP-TMP inhibition result at human recombinant ATX [2] is reported as “none”. The “antagonist activity at LPA1 (in words)” value at LPA1 is given as “exhibited antagonist activity; also recorded: effective in antagonizing LPA1-elicited Ca^2+ responses”.
Regarding `N#Cc1c(F)cc(NC(=O)c2cc(S(=O)(=O)N3CCOCC3)c(Cl)cc2Cl)cc1F` [Compound 3h, 2,4-Dichloro-N-(4-cyano-3,5-difluorophenyl)-5-(morpholinosulfonyl)benzamide], the pNP-TMP inhibition result on human recombinant ATX [2] is “none”.
Still for that read-out and setting: next, `COC(=O)c1c(F)cc(NC(=O)c2cc(S(=O)(=O)N3CCOCC3)c(Cl)cc2Cl)cc1F` [Compound 3i, Methyl 4-(2,4-Dichloro-5-(morpholinosulfonyl)benzamido)-2,6-difluorobenzoate]: “none”.
Same read-out and setting: next, `O=C(Nc1cc(F)c(F)c(F)c1Br)c1cc(S(=O)(=O)N2CCOCC2)c(Cl)cc1Cl` [Compound 5, N-(2-Bromo-3,4,5-trifluorophenyl)-2,4-dichloro-5-(morpholinosulfonyl)benzamide]: “none”.
Take `O=S(=O)(c1cc(-c2nc3cccc(F)c3o2)c(Cl)cc1Cl)N1CCOCC1` [Compound 7, 2-(2,4-Dichloro-5-(morpholinosulfonyl)phenyl)-7-fluorobenzo[d]-oxazole]: at human recombinant ATX [1], the “ATX inhibitory activity (in words)” value was “failed to inhibit ATX”. The pNP-TMP inhibition entry at human recombinant ATX [2] is listed as “none”.
The matching figures for `O=S(=O)(c1cc(-c2nc3cc(F)c(F)cc3[nH]2)c(Cl)cc1Cl)N1CCOCC1` [Compound 8, 4-((2,4-Dichloro-5-(5,6-difluoro-1H-benzo[d]imidazol-2-yl)-phenyl)sulfonyl)-morpholine]: “failed to inhibit ATX” and “none”.
The matching figures for `CN(C(=O)c1cc(S(=O)(=O)N2CCOCC2)c(Cl)cc1Cl)c1cccc(F)c1` [Compound 9, 2,4-Dichloro-N-(3-fluorophenyl)-N-methyl-5-(morpholinosulfonyl)benzamide]: “only very weak potency” and “none”.
With `O=S(=O)(c1cc(CNc2ccc(F)c(F)c2)c(Cl)cc1Cl)N1CCOCC1` [Compound 10, N-(2,4-Dichloro-5-(morpholinosulfonyl)benzyl)-3,4-difluoroani-line], on human recombinant ATX [1], the “ATX inhibitory activity (in words)” value was “inactive”. Moreover, the pNP-TMP inhibition result on human recombinant ATX [2] is “none”.
Take `O=S(=O)(c1cc(CNc2cc(F)c(F)c(F)c2)c(Cl)cc1Cl)N1CCOCC1` [Compound 11, N-(2,4-Dichloro-5-(morpholinosulfonyl)benzyl)-3,4,5-trifluoroani-line]: at human recombinant ATX [2], the pNP-TMP inhibition entry was “none”.
`O=S(=O)(c1cc(C(=S)Nc2cccc(F)c2)c(Cl)cc1Cl)N1CCOCC1` [Compound 12, 2,4-Dichloro-N-(3-fluorophenyl)-5-(morpholinosulfonyl)-benzothioamide]: at human recombinant ATX [1], the “ATX inhibitory activity (in words)” value was “retained similar inhibitory activity as the amide analogues”. Moreover, at human recombinant ATX [2], the pNP-TMP inhibition result is recorded as “none”.
The like results for `O=S(=O)(c1cc(C(=S)Nc2ccc(F)c(F)c2)c(Cl)cc1Cl)N1CCOCC1` [Compound 13, 2,4-Dichloro-N-(3,4-difluorophenyl)-5-(morpholinosulfonyl)-benzothioamide] were, in that order, “retained similar inhibitory activity as the amide analogues” and “none”.
The like results for `O=S(=O)(c1cc(C(=S)Nc2cc(Cl)c(F)c(Cl)c2)c(Cl)cc1Cl)N1CCOCC1` [Compound 15, 2,4-Dichloro-N-(3,5-dichloro-4-fluorophenyl)-5-(morpholinosulfonyl)-benzothioamide] were, in that order, “retained similar inhibitory activity as the amide analogues” and “none”.
As to `O=S(=O)(Nc1cc(S(=O)(=O)N2CCOCC2)c(Cl)cc1Cl)c1cccc(F)c1` [Compound 19], the “ATX inhibitory activity (in words)” value on human recombinant ATX [1] is “lost their ATX inhibitory activity”. Besides, the pNP-TMP inhibition entry at human recombinant ATX [2] is “none”.
Regarding `O=S(=O)(c1cc(N(S(=O)(=O)c2cccc(F)c2)S(=O)(=O)c2cccc(F)c2)c(Cl)cc1Cl)N1CCOCC1` [Compound 20], the “ATX inhibitory activity (in words)” value at human recombinant ATX [1] was “lost their ATX inhibitory activity”. Besides, at human recombinant ATX [2], the pNP-TMP inhibition result is “none”.
For the compound `O=S(=O)(Nc1cccc(F)c1)c1cc(S(=O)(=O)N2CCOCC2)c(Cl)cc1Cl` [Compound 22, 2,4-Dichloro-N-(3-fluorophenyl)-5-(morpholinosulfonyl)-benzenesulfonamide], the “ATX inhibitory activity (in words)” value at human recombinant ATX [1] is “lost their ATX inhibitory activity”. Also, the pNP-TMP inhibition entry on human recombinant ATX [2] is “none”.
Turning to `O=S(=O)(Nc1cc(F)c(F)c(F)c1)c1cc(S(=O)(=O)N2CCOCC2)c(Cl)cc1Cl` [Compound 23, 2,4-Dichloro-5-(morpholinosulfonyl)-N-(3,4,5-trifluorophenyl)-benzenesulfonamide], the “ATX inhibitory activity (in words)” value on human recombinant ATX [1] is listed as “lost their ATX inhibitory activity”. In addition, the pNP-TMP inhibition entry on human recombinant ATX [2] is recorded as “none”.
Consider `O=C(Nc1cc(F)c(F)c(F)c1)c1cc(NN2CCOCC2)c(Cl)cc1Cl` [Compound 25, 2,4-Dichloro-5-(morpholinoamino)-N-(3,4,5-trifluorophenyl)-benzamide], for which the “ATX inhibitory activity (in words)” value at human recombinant ATX [1] was “completely lost ATX inhibitory activity”. In addition, the pNP-TMP inhibition entry on human recombinant ATX [2] is given as “none”.
For the compound `CS(=O)(=O)N(C(=O)c1cc(NN2CCOCC2)c(Cl)cc1Cl)c1cc(F)c(F)c(F)c1` [Compound 26a, 2,4-Dichloro-N-(methylsulfonyl)-5-(morpholinoamino)-N-(3,4,5-trifluorophenyl)-benzamide], on human recombinant ATX [2], the pNP-TMP inhibition result is “none”.
Still for that read-out and setting: next, `CN1CCN(S(=O)(=O)c2cc(C(=O)Nc3cc(F)c(F)c(F)c3)c(Cl)cc2Cl)CC1` [Compound 28a, 2,4-Dichloro-5-((4-methylpiperazin-1-yl)sulfonyl)-N-(3,4,5-trifluorophenyl)-benzamide]: “none”.
On the same count and under the same terms, next, `CN1CCN(S(=O)(=O)c2cc(C(=O)Nc3cc(Cl)c(F)c(Cl)c3)c(Cl)cc2Cl)CC1` [Compound 28b, 2,4-Dichloro-N-(3,5-dichloro-4-fluorophenyl)-5-((4-methylpiperazin-1-yl)sulfonyl)benzamide]: “none”.
As for `CN1CCN(S(=O)(=O)c2cc(C(=S)Nc3cc(Cl)c(F)c(Cl)c3)c(Cl)cc2Cl)CC1` [Compound 29, 2,4-Dichloro-N-(3,5-dichloro-4-fluorophenyl)-5-((4-methylpipera-zin-1-yl)sulfonyl)-benzothioamide], the pNP-TMP inhibition entry on human recombinant ATX [2] is reported as “none”.
Regarding `CCCCCCCCCCCCCCCc1ccc(CP(=O)(O)O)cc1` [compound 30, (4-pentadecylbenzyl)phosphonic acid, reference compound], the “resensitization of cancer stem-like cells to PT (in words)” value in data set [5] (4T1-TaxR cells) is “effectively resensitized”. Besides, in data set [5] (4T1-TaxR mammospheres, PT 100 nM, compound 5 μM, 3 days), the “further reduction of cell viability compared to PT alone” value is listed as 25–30%.
